In assay [1] the test system is DLD-1. The experiment in a line: Inhibition of 20S proteasome in human DLD1 cells transfected with 4Ub-Luc gene assessed as bioluminescence induction factor at 5 uM after 8 hrs by luciferase reporter gene assay relative to epoxomicin. It counts as cell-based. In short, it runs like this: (§1)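 Stably transfected DLD-1 cells expressing 4Ub-Luc reporter, cultured in MEM with 5% heat-inactivated serum. Seeded at 10⁴ cells/well and treated with compound or solvent for 8 h. Luciferase activity in lysates read by luminometer. Induction factor = signal of treated over untreated cells, normalised to epoxomicin at 10^-7 M run in parallel (set to 100). IF ≥10 counted active.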
(In general: In a reporter assay the amount or activity of a reporter protein is the signal.)

Assay [2] has as its system DLD-1. The experiment in a line: Inhibition of 20S proteasome activity in human DLD1 cells transfected with 4Ub-Luc gene assessed as bioluminescence induction factor at 10 uM after 8 hrs by luciferase reporter gene assay relative to epoxomicin. In kind it is cell-based. In a few lines: as §1
Assay [3] in a line: Inhibition of chymotrypsin-like activity of 20S proteasome in human DLD1 cells transfected with 4Ub-Luc gene using Succinyl-Leu-Leu-Val-Tyr-AMC as substrate after 6 hrs by spectrofluorometric analysis. It counts as cell-based. The settings on record: dld-1. In a few lines: (§2)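 DLD-1 4Ub-Luc cells seeded at 10⁴ cells/well, exposed to compound or solvent for 6 h, then 30 min in reaction buffer (30 mM Tris–HCl pH 7.5, 1 mM ATP). Chymotrypsin-like and PGPH activities read with specific fluorogenic substrates.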

The subject of assay [4] is DLD-1. The experiment in a line: Inhibition of 20S proteasome in human DLD1 cells transfected with 4Ub-Luc gene assessed as bioluminescence induction factor at 1 uM after 8 hrs by luciferase reporter gene assay relative to epoxomicin. In kind it is cell-based. In short, it runs like this: as §1
Assay [5] has as its system DLD-1. Put plainly: Inhibition of 20S proteasome in human DLD1 cells transfected with 4Ub-Luc gene assessed as bioluminescence induction factor at 0.1 uM after 8 hrs by luciferase reporter gene assay relative to epoxomicin. In kind it is cell-based. In short, it runs like this: as §1
The nature of assay [6]: Inhibition of peptide-glutamyl-peptide-hydrolyzing activity of 20S proteasome in human DLD1 cells transfected with 4Ub-Luc gene using Z-Leu-Leu-Glu-AMC as substrate after 6 hrs by spectrofluorometric analysis. It counts as cell-based. The settings on record: dld-1. In short, it runs like this:
as §2

A short description of assay [7]: Cytotoxicity against human WM266.4 cells after 72 hrs by ATPlite assay. It counts as functional, cell-based. The settings on record: WM 266-4, 72 h. In short, it runs like this:
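WM-266-4 metastatic melanoma cells grown in DMEM with 10% fetal calf serum, 2 mM L-glutamine, fungizone and penicillin–streptomycin at 37 °C, 5% CO2. Seeded at 3 × 10⁴ cells/ml, left 24 h, then exposed to increasing compound concentrations for 72 h. Viability read as ATP level (ATPlite). IC50 from nonlinear sigmoidal fit with variable Hill slope; mean of two independent experiments.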
(In general: In ATP-based viability assays light output follows the ATP content of the culture.)

The test system of assay [8] is DLD-1. The experiment in a line: Inhibition of peptide-glutamyl-peptide-hydrolyzing activity of 20S proteasome in human DLD1 cells transfected with 4Ub-Luc gene using Z-Leu-Leu-Glu-AMC as substrate at 40 uM after 6 hrs by spectrofluorometric analysis. It counts as cell-based. In a few lines:
(§3)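 Stably transfected DLD-1 4Ub-Luc cells seeded at 10⁴ cells/well, exposed to compound or solvent for 6 h, then incubated a further 30 min in reaction buffer (30 mM Tris–HCl pH 7.5, 1 mM ATP) with an activity-specific fluorogenic substrate; cellular proteasome activity read by fluorescence. Cells grown in MEM with 5% heat-inactivated serum.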

Assay [9] relates to DLD-1. Put plainly: Inhibition of chymotrypsin-like activity of 20S proteasome in human DLD1 cells transfected with 4Ub-Luc gene using Succinyl-Leu-Leu-Val-Tyr-AMC as substrate at 20 uM after 6 hrs by spectrofluorometric analysis. In kind it is cell-based. In a few lines: as §3
Assay [10] concerns DLD-1. The experiment in a line: Inhibition of 20S proteasome in human DLD1 cells transfected with 4Ub-Luc gene assessed as bioluminescence induction factor at 0.5 uM after 8 hrs by luciferase reporter gene assay relative to epoxomicin. It counts as cell-based. In a few lines: as §1

Each structure is given as a SMILES string. The source made the active and inactive calls. The calls are words filed in the database; no cut-off is given here.

For orientation: IC50 means the point on the concentration scale where inhibition reaches its midpoint. Read a high IC50 as weaker potency. Regarding `CC(=O)N[C@@H](CSC(=O)[C@]1([C@@H](O)C(C)C)NC(=O)[C@H](C)[C@@H]1O)C(=O)O` [LACTACYSTIN], the fold change (FC) was 106 in assay [1], 93 in assay [2], 72 in assay [4] and 6.2 in [5]. The IC50 was determined as 70 nM in assay [3] and 300 nM in [6].
As to `CC(C)C[C@H](NC(=O)[C@H](Cc1ccccc1)NC(=O)c1cnccn1)B(O)O` [BORTEZOMIB], the figures for the IC50 in [3], in [7] and in [6] were 0.2 nM, 35 nM and 0.9 nM, respectively. Further, the results for the fold change (FC) in [4] and in assay [5] were 117 and 133, respectively.
Turning to `C[C@]12C(=O)C=CCC1=CC[C@@H]1[C@@H]2CC[C@]2(O)C(=O)O[C@@]3(C)[C@H]4C[C@]5(C)[C@@H](CO[C@@]16O[C@@]32[C@H]5C6=O)C(=O)O4`, the fold change (FC) in assay [1] amounted to 19. In addition, the inhibition result in [8] and in [9] was “Active” in each case.
Consider `CC[C@H](C)[C@H](NC(=O)[C@H]([C@@H](C)CC)N(C)C(C)=O)C(=O)N[C@H](C(=O)N[C@@H](CC(C)C)C(=O)[C@@]1(C)CO1)[C@@H](C)O` [EPOXOMYCIN], for which the values for the IC50 in [3], in assay [7] and in [6] were 6 nM, 4.8 nM and 60 nM, respectively. In addition, the fold change (FC) in assay [4] came to 112; in assay [5] it was 100.
In the case of `C=C(C(=O)[C@H](OC(C)=O)[C@@H](C)[C@H]1[C@@H](OC(C)=O)C[C@@]2(C)[C@@H]3CC[C@H]4[C@H](C)C(=O)C=C[C@@]45C[C@@]35CC[C@]12C)[C@@H](C)COC(=O)CN(C)C`, the fold change (FC) is 11 in [1], 2.7 in [2], 50 in assay [4] and 66 in assay [10]. The figures for the IC50 in [3], in assay [7] and in assay [6] were 31000 nM, 610 nM and 52000 nM, respectively.
